Source: ChEMBL document CHEMBL4725411, “A Phosphoramidate Strategy Enables Membrane Permeability of a Non-nucleotide Inhibitor of the Prolyl Isomerase Pin1” (ACS Med Chem Lett, 2020)
The source made the active and inactive calls. The calls are words filed in the database; no cut-off is given here.

What was measured:
[1] = biological target: Peptidyl-prolyl cis-trans isomerase NIMA-interacting 1 (Homo sapiens, UniProt Q13526); assay: Displacement of FITC-WFYpSPFLE from human Pin1 (45-163) catalytic domain by fluorescence polarization assay
PC-3 [2] = assay: Inhibition of colony formation in human PC-3 cells; assay type: functional, cell-based
Outline: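 PC3 cells treated at low density, colony formation scored. Mean of triplicate experiments, error as SD.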

[3] = Octanol/water partition coefficient, logP of compound; assay type: physicochemical
PC-3 [4] = assay: Antiproliferative activity in human PC-3 cells after 72 hrs by MTT assay; assay type: functional, cell-based
Outline: (§1)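 PC3 cells grown to higher confluence, compound exposure 72 h. Proliferation read by ATP-Glo luminescence or by MTT.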

[5] = Prodrug conversion in human MDA-MB-231 cells assessed as increase in Pin1 level mesured longer than 24 hrs; assay type: ADME, cell-based; conditions: mda-mb-231, 24 h
Outline: (§2)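 MDA-MB-231 cells treated over a dose series for 72 h (longer than 24 h), with or without the Hint1 inhibitor TrpGc at 100 μM. Pin1 abundance at normal temperature used as the read-out.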

PC-3 [6] = assay: Antiproliferative activity in human PC-3 cells after 72 hrs by ATP-Glo assay; assay type: functional, cell-based; outline: as §1
[7] = Prodrug conversion in human K562 cells assessed as cytosolic enzyme product of 1-R-phosphate after 5 hrs by UPLC-MS analysis; assay type: ADME, cell-based; conditions: k562, 5 h
Outline: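 K562 cells exposed 5 h in serum-free medium, then washed extensively, centrifuged and extracted with ethyl acetate. Products quantified by UPLC-MS. DMSO solvent control subtracted as background. Average of duplicates with full range.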

[8] = Prodrug conversion in cell free extract; assay type: ADME
Outline: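 Cell-free control run in medium without cells, then ethyl acetate extraction and UPLC-MS for the intermediate and the free phosphate.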

[9] = Prodrug release in human K562 cells assessed as 1R-phosphate binding to Pin1 at 25 uM after 5 hrs by Western blot based cellular thermal shift assay; assay type: ADME, cell-based; conditions: k562, 5 h
Outline: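 K562 cells exposed to prodrug at 25 μM or 0.25% DMSO for 5 h, then heated across 38–60 °C and lysed. Soluble Pin1 measured by Western blot. Three independent experiments, error as SEM.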

[10] = Prodrug conversion in human MDA-MB-231 cells assessed as increase in Pin1 level at 5 uM in presence of 100 uM TrpGc Hint1 inhibitor; assay type: ADME, cell-based; conditions: mda-mb-231, 5 µM; outline: as §2
[11] = Prodrug release in human MDA-MB-231 cells assessed as 1R-phosphate binding to Pin1 at 25 uM at fixed temperature 48 degC by Western blot based assay; assay type: ADME, cell-based; conditions: mda-mb-231, 25 µM
Outline: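 MDA-MB-231 cells dosed at 25 μM or with 0.25% DMSO for 5 h, heated at a fixed 48 °C and lysed. Soluble Pin1 measured by Western blot in biological quadruplicates.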

Chain of Peptidyl-prolyl cis-trans isomerase NIMA-interacting 1 (Q13526 whole entry, the tested form may be a part): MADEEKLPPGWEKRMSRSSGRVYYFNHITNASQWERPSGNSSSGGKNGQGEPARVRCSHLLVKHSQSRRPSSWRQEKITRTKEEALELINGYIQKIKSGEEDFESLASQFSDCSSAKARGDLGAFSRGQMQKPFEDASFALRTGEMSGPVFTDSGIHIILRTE

SMILES	IC50 [1]	inhibition (PC-3 [2])	logP [3]	Activity (PC-3 [4])	Drug metabolism [5]	Activity (PC-3 [6])	Drug metabolism [7]	Drug metabolism [8]	Drug metabolism [9]	Drug metabolism [10]	Drug metabolism [11]
CCOC(=O)CNP(=O)(OC[C@H](Cc1ccccc1)NC(=O)c1cc2ccccc2s1)Oc1ccccc1 (some centres undefined)	> 10 µM	inactive									
O=C(N[C@@H](COP(=O)(O)O)Cc1ccccc1)c1cc2ccccc2s1			< -4.6								
CCOC(=O)CNP(=O)(OC[C@@H](Cc1ccccc1)NC(=O)c1cc2ccccc2s1)Oc1ccccc1 (some centres undefined)	> 10 µM	Active	0.27	inactive	Metabolite_Detected	inactive	Metabolite_Detected	Metabolite_Notdetected	Metabolite_Detected	Metabolite_Notdetected	Metabolite_Detected
